Article PMC4317336 (Journal of controlled release : official journal of the …, 2013)

Tested on: tumor biopsies from stage IV NB patients
Test: phage overlay binding assay on tumor biopsies from NB patients
Conditions: human NB sections, compared with Mallory Trichrome histology
Outline: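 Frozen sections (5 μm) from stage IV NB patient tumors in OCT, fixed 10 min at room temperature in 4% paraformaldehyde/PBS, washed twice in PBS, and blocked with serum-free protein block. Sections overlaid 1 h at 4°C with 10⁸ T.U./μl of each phage clone; insertless Fd-Tet phage as negative control. Bound phage detected with anti-bacteriophage antibody plus HRP polymer, then hematoxylin counterstain.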

Substance | tumor component preferentially bound
HSYWLSR [Phage #5] | preferentially bind to non-epithelial tumor components
KSFFLSH [Phage #14] | widely recognizes the whole NB masses
ALAAHKL [Phage #10] | preferentially bind to non-epithelial tumor components
WSWPREL [Phage #8] | preferentially bind to non-epithelial tumor components
YEGLISR [Phage #1] | preferentially bind to non-epithelial tumor components
